Active and inactive are the calls of the source. No cut-off for these calls is given here.
How the values were obtained:
Rattus norvegicus [1] = species: Rattus norvegicus; assay: Inhibition of Na+ channel in rat embryonic cortical neurons assessed as hyperpolarizing shift of current at 10 uM by whole-cell voltage clamp assay
[2] = target: 5-hydroxytryptamine receptor 1B (Homo sapiens) (UniProt P28222); assay: Inhibition of 5-HT1B receptor (unknown origin) at 10 uM relative to control
Rattus norvegicus [3] = assay: Anticonvulsant activity in po dosed albino Sprague-Dawley rat assessed as protection against maximal electroshock-induced seizures measured at 1 hr; type: functional
How it was run: (§1)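 Screened under the NINDS ASP in male albino Carworth Farms No. 1 mice (ip) or male albino Sprague-Dawley rats (ip or po), using MES, 6 Hz (32 mA) and subcutaneous pentylenetetrazol seizure tests. Initial qualitative tests used preset doses (e.g., 30, 50, 100 mg/kg). ED50 values with 95% confidence intervals came from dose–response data collected at the time of peak effect.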

Mus musculus [4] = assay: Anticonvulsant activity in ip dosed albino CF-1 mouse assessed as protection against maximal electroshock-induced seizures measured at 0.25 hrs; type: functional; conditions: albino CF-1, ip; how it was run: as §1
[5] = target: T1, Alpha-1A adrenergic receptor (Homo sapiens) (UniProt P35348); assay: Inhibition of adrenergic alpha-1A receptor (unknown origin) at 10 uM relative to control
T1 sequence (whole entry): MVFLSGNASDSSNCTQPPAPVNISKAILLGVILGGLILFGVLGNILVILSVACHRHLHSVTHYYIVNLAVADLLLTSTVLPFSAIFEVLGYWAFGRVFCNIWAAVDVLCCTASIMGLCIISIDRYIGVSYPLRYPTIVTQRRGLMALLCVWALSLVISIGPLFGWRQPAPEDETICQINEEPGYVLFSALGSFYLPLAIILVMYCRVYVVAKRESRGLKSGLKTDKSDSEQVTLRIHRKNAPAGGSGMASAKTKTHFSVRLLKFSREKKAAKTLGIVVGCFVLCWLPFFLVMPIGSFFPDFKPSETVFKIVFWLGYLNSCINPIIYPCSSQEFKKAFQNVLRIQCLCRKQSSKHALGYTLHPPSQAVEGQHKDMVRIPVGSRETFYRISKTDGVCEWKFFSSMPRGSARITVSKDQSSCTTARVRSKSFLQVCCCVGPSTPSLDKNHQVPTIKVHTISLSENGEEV

[6] = target: T2, 5-hydroxytryptamine receptor 3A (Homo sapiens) (UniProt P46098); assay: Inhibition of 5-HT3 receptor (unknown origin) at 10 uM relative to control
T2 sequence (whole entry): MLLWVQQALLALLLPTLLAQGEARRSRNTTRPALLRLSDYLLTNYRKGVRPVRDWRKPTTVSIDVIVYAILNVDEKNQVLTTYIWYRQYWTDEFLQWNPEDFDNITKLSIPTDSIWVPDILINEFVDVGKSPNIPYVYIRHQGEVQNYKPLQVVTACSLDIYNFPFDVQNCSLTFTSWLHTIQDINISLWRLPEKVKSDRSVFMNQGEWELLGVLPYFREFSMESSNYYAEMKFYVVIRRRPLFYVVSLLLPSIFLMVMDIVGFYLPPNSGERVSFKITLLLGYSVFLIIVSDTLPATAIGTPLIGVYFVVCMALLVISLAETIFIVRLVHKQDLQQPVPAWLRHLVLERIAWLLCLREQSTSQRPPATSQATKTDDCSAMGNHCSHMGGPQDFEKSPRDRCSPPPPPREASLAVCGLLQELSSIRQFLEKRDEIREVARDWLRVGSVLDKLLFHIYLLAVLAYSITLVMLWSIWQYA

[7] = target: 5-hydroxytryptamine receptor 1E (Homo sapiens) (UniProt P28566); assay: Inhibition of 5-HT1E receptor (unknown origin) at 10 uM relative to control
5-hydroxytryptamine receptor 1E (Homo sapiens), sequence (P28566 whole entry): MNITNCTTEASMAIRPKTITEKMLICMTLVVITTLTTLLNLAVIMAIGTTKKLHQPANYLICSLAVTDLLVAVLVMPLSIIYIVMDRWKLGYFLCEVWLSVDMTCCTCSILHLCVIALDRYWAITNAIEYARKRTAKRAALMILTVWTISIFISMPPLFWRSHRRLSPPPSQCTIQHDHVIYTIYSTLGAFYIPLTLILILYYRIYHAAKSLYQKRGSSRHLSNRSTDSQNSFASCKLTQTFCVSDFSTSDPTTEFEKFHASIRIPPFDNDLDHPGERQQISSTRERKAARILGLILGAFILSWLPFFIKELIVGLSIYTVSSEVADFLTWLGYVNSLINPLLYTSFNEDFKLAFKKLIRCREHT

[8] = target: D(2) dopamine receptor (Homo sapiens) (UniProt P14416); assay: Inhibition of dopaminergic D2 receptor (unknown origin) at 10 uM relative to control
D(2) dopamine receptor (Homo sapiens), sequence (P14416 whole entry): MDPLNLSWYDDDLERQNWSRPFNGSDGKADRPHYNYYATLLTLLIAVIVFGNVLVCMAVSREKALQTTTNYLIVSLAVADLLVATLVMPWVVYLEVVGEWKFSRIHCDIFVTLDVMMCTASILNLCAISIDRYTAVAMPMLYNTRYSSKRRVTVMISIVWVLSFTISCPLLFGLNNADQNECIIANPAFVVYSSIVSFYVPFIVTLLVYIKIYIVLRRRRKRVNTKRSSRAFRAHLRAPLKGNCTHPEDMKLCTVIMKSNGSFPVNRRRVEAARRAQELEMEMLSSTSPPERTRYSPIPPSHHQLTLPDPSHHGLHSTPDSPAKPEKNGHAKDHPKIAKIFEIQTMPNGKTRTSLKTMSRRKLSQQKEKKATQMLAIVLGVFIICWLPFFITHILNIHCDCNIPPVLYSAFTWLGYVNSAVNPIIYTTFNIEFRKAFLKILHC

[9] = target: T3, Alpha-1D adrenergic receptor (Homo sapiens) (UniProt P25100); assay: Inhibition of adrenergic alpha-1D receptor (unknown origin) at 10 uM relative to control
T3 sequence (whole entry): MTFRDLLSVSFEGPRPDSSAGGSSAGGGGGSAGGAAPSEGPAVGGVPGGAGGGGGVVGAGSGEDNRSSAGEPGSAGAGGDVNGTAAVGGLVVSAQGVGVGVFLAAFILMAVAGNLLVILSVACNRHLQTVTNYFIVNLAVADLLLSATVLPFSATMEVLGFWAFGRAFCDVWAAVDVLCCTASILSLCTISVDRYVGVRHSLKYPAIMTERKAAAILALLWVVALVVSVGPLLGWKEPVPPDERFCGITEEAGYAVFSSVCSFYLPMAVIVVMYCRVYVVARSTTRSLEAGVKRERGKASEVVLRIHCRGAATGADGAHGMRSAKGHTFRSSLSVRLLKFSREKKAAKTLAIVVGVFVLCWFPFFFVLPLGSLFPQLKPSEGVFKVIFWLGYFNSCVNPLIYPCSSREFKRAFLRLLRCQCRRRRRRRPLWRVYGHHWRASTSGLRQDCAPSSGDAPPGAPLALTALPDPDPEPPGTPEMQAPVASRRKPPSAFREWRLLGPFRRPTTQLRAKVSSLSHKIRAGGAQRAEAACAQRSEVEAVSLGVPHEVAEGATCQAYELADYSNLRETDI

Rattus norvegicus [10] = species: Rattus norvegicus; assay: Induction of voltage-dependent Na+ channel activation in rat embryonic cortical neurons at 10 uM by whole-cell voltage clamp assay (reference value: - 39 +/- 7.8 mV)
Rattus norvegicus [11] = species: Rattus norvegicus; assay: Activity at Na+ channel in rat embryonic cortical neurons assessed as effect on total macroscopic sodium current at 10 uM by whole-cell voltage clamp assay
[12] = Toxicity in ip dosed albino CF-1 mouse assessed as neurological impairment measured at 0.25 hrs by rotorod test; type: organism-based; conditions: in vivo
How it was run: (§2)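 Male albino Carworth Farms No. 1 mice dosed intraperitoneally under the NINDS Anticonvulsant Screening Program; neurological impairment scored by rotorod test. Qualitative screens used preset doses (e.g., 30, 100 mg/kg); where activity was sufficient, dose–response curves were run at time of peak effect to give TD50 in mg/kg with 95% confidence intervals.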

Mus musculus [13] = assay: Anticonvulsant activity in ip dosed albino CF-1 mouse assessed as protection against subcutaneous metrazol-induced seizure measured at 0.25 hrs; type: functional; conditions: albino CF-1, 0.25 h; how it was run: as §1
Mus musculus [14] = assay: Anticonvulsant activity in ip dosed albino CF-1 mouse assessed as protection against 6 Hz psychomotor seizure measured at 0.25 to 4 hrs; type: functional; conditions: albino CF-1, ip; how it was run: as §1
[15] = Toxicity in ip dosed albino CF-1 mouse assessed as neurological impairment measured at 0.25 to 4 hrs by rotorod test; type: organism-based; conditions: in vivo; how it was run: as §2
Mus musculus [16] = assay: Anticonvulsant activity in ip dosed albino CF-1 mouse assessed as protection against 6 Hz psychomotor seizure measured at 0.5 hrs; type: functional; conditions: albino CF-1, ip; how it was run: as §1
[17] = Toxicity in ip dosed albino CF-1 mouse assessed as neurological impairment measured at 0.5 to 2 hrs by rotorod test; type: organism-based; conditions: in vivo; how it was run: as §2
Mus musculus [18] = assay: Anticonvulsant activity in ip dosed albino CF-1 mouse assessed as protection against maximal electroshock-induced seizures measured at 0.5 hrs; type: functional; conditions: albino CF-1, ip; how it was run: as §1
Mus musculus [19] = assay: Anticonvulsant activity in ip dosed albino CF-1 mouse assessed as protection against maximal electroshock-induced seizures measured at 0.25 to 0.5 hrs; type: functional; conditions: albino CF-1, ip; how it was run: as §1

5-hydroxytryptamine receptor 1B (Homo sapiens), sequence (P28222 whole entry): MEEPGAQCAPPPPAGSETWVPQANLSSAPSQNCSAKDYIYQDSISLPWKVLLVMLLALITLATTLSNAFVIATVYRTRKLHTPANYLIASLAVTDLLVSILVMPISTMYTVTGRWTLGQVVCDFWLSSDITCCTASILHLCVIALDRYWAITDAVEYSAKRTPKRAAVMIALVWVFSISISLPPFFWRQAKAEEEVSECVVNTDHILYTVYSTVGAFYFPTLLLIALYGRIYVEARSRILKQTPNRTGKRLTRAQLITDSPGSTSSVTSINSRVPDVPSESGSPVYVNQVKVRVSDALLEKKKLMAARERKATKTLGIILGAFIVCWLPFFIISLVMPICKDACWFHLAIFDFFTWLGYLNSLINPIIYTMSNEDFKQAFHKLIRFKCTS

inhibition [2] | inhibition [5] | inhibition [6] | inhibition [7] | inhibition [8] | inhibition [9] | Compound | ED50 (Mus musculus [4]) | TD50 at 0.25 h [12] | ED50 (Mus musculus [14]) | TD50 [15] | ED50 (Mus musculus [18]) | further results
-8.8% | -9.7% | 10.4% | -5.2% | 12.7% | 6.5% | Cl.NCc1ccc(OCc2ccccc2OC(F)(F)F)cc1 | 20 mg/kg | 64 mg/kg | < 100 mg/kg | – | – | Activity (Rattus norvegicus [1]): 15.3 mV; ED50 (Rattus norvegicus [3]): 30 mg/kg; V1/2 (Rattus norvegicus [10]): -35.3 mV; Activity (Rattus norvegicus [11]): inactive; ED50 (Mus musculus [13]): > 80 mg/kg
– | – | 13.7% | – | – | -1.9% | Cl.NCc1ccc(OCc2cccc(Cl)c2)cc1 | 54 mg/kg | 160 mg/kg | – | – | – | ED50 (Mus musculus [13]): > 180 mg/kg
-2.5% | -7.5% | -4.2% | – | – | 0.2% | Cl.NCc1ccc(OCc2ccc(F)cc2)cc1 | < 100 mg/kg | – | > 100 mg/kg | > 100 mg/kg | – | –
– | 12.8% | – | – | 12.4% | – | Cl.NCc1ccc(OCc2ccccc2)cc1 | – | – | – | – | – | ED50 (Mus musculus [16]): 30 mg/kg; TD50 [17]: 100 mg/kg
-7.7% | – | – | -6.6% | 7.4% | – | Cl.NCc1ccc(OCc2ccccc2F)cc1 | – | – | – | – | 30 mg/kg | ED50 (Mus musculus [16]): 30 mg/kg; TD50 [17]: 100 mg/kg
– | – | – | -6.9% | 5.3% | – | Cl.NCc1ccc(OCc2ccc(OC(F)(F)F)cc2)cc1 | – | – | – | > 100 mg/kg | < 100 mg/kg | –
– | – | – | – | – | – | Cl.NCc1ccc(OCc2cccc(OC(F)(F)F)c2)cc1 | – | 92 mg/kg | – | – | 28 mg/kg | –
-6.7% | -9.4% | 23.1% | 2.7% | – | -6.6% | Cl.NCc1ccc(OCc2ccc(Cl)cc2)cc1 | < 100 mg/kg | – | – | > 100 mg/kg | – | –
– | – | – | – | 3.2% | -9.1% | Cl.NCc1ccc(OCc2cccc(F)c2)cc1 | – | – | > 50 mg/kg | > 100 mg/kg | – | ED50 (Mus musculus [19]): < 100 mg/kg
